# Tests used:
# Mus musculus [1] = assay: Effect of compound on total white blood cell count in BDG1 male mice, after intraperitoneal administration at a dose of 9.56 mg/kg on day 7; format: functional
# Method in brief: (§1)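 Single ip dose given on day 0 to BDG₁ male mice. Total white blood cell count measured on days 3, 5 and 7, expressed as % change from control. Highest dose was at the LD₅₀, or at twice the optimal dose where so footnoted. Significance reported at p ≤ 0.05 and p ≤ 0.01. D marks death of one or more mice.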
# Mus musculus [2] = assay: Effect of compound on total white blood cell count in BDG1 male mice, after intraperitoneal administration at a dose of 17 mg/kg on day 5; format: functional
# Method in brief: (§2)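 Single ip dose given on day 0 to BDG1 male mice over a descending dose series. Total white blood cell count is expressed as % change from untreated control on days 3, 5 and 7. Significance is flagged at p ≤ 0.05 and p ≤ 0.01.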
# Mus musculus [3] = species on record: Mus musculus; assay: Half-wave potential produced by the compound at their optimal dose; format: functional; parameters: unit not given here
# Mus musculus [4] = assay: Effect of compound on total white blood cell count in BDG1 male mice, after intraperitoneal administration at a dose of 17 mg/kg on day 7; format: functional; method in brief: as §2
# Mus musculus [5] = assay: Effect of compound on total white blood cell count in BDG1 male mice, after intraperitoneal administration at a dose of 12.57 mg/kg on day 5; format: functional
# Method in brief: (§3)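 BDG₁ male mice received a single ip dose on day 0. The dose series topped out at the LD₅₀ level, or at twice the optimal dose for some agents. Total white blood cell count was taken on days 3, 5 and 7 and expressed as % change from untreated controls. Significance was set at p ≤ 0.05 or p ≤ 0.01.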
# Mus musculus [6] = assay: Effect of compound on total white blood cell count in BDG1 male mice, after intraperitoneal administration at a dose of 12.57 mg/kg on day 7; format: functional; method in brief: as §3
# Mus musculus [7] = assay: Effect of compound on total white blood cell count in BDG1 male mice, after intraperitoneal administration at a dose of 9.56 mg/kg on day 5; format: functional; method in brief: as §1
# Mus musculus [8] = assay: Minimum effective dose that show activity against P-388 murine leukemia cells in CDF1 female mice, after intraperitoneal administration (optimal dose is 12.8 mg/kg); format: functional; details: P388, ip, read-out: MED
# Method in brief: (§4)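 10⁶ P-388 ascites cells implanted ip in CDF₁ female mice. Six mice per dose, 10 saline-injected controls, and a concurrent mitomycin C reference group. %T/C = median survival time of treated/control × 100. MED is the lowest dose giving %T/C > 125. Therapeutic ratio = optimal dose/MED.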
# Mus musculus [9] = assay: Antitumor activity against P-388 murine leukemia cells in CDF1 female mice after intraperitoneal administration at the specified optimal dose of 12.8 mg/kg; format: functional
# Mus musculus [10] = assay: Effect of compound on total white blood cell count in BDG1 male mice, after intraperitoneal administration at a dose of 9.56 mg/kg on day 3; format: functional; method in brief: as §1
# Mus musculus [11] = assay: Effect of compound on total white blood cell count in BDG1 male mice, after intraperitoneal administration at a dose of 12.57 mg/kg on day 3; format: functional; method in brief: as §3
# Mus musculus [12] = assay: Effect of compound on total white blood cell count in BDG1 male mice, after intraperitoneal administration at a dose of 17 mg/kg on day 3; format: functional; method in brief: as §2
# [13] = Therapeutic ratio is expressed as ratio of optimal dose and minimum effective dose; format: ADME; details: mouse; read-out: TR; method in brief: as §4
# Mus musculus [14] = assay: Effect of compound on total white blood cell count in BDG1 male mice, after intraperitoneal administration at a dose of 0.96 mg/kg on day 5; format: functional; method in brief: as §3
# Mus musculus [15] = assay: Effect of compound on total white blood cell count in BDG1 male mice, after intraperitoneal administration at a dose of 1.3 mg/kg on day 3; format: functional; method in brief: as §3
# Mus musculus [16] = assay: Minimum effective dose that show activity against P-388 murine leukemia cells in CDF1 female mice, after intraperitoneal administration (optimal dose is 3.2 mg/kg); format: functional; details: P388, ip, read-out: MED; method in brief: as §4
# Mus musculus [17] = assay: Effect of compound on total white blood cell count in BDG1 male mice, after intraperitoneal administration at a dose of 1.3 mg/kg on day 7; format: functional; method in brief: as §3
# Mus musculus [18] = assay: Effect of compound on total white blood cell count in BDG1 male mice, after intraperitoneal administration at a dose of 1.7 mg/kg on day 3; format: functional; method in brief: as §3
# Mus musculus [19] = assay: Effect of compound on total white blood cell count in BDG1 male mice, after intraperitoneal administration at a dose of 1.3 mg/kg on day 5; format: functional; method in brief: as §3
# Mus musculus [20] = assay: Effect of compound on total white blood cell count in BDG1 male mice, after intraperitoneal administration at a dose of 1.7 mg/kg on day 5; format: functional; method in brief: as §3
# Mus musculus [21] = assay: Effect of compound on total white blood cell count in BDG1 male mice, after intraperitoneal administration at a dose of 1.7 mg/kg on day 7; format: functional; method in brief: as §3
# Mus musculus [22] = assay: Effect of compound on total white blood cell count in BDG1 male mice, after intraperitoneal administration at a dose of 0.96 mg/kg on day 7; format: functional; method in brief: as §3
# Mus musculus [23] = assay: Effect of compound on total white blood cell count in BDG1 male mice, after intraperitoneal administration at a dose of 0.96 mg/kg on day 3; format: functional; method in brief: as §3
# Mus musculus [24] = assay: Antitumor activity against P-388 murine leukemia cells in CDF1 female mice after intraperitoneal administration at the specified optimal dose of 3.2 mg/kg; format: functional
# Mus musculus [25] = species on record: Mus musculus; assay: Degree of leukopenia produced by compound is assessed form Percent change in white cells on days 5; format: functional; method in brief: as §3
# Mus musculus [26] = assay: Effect of compound on total white blood cell count in BDG1 male mice, after intraperitoneal administration at a dose of 4.22 mg/kg on day 3; format: functional
# Mus musculus [27] = assay: Effect of compound on total white blood cell count in BDG1 male mice, after intraperitoneal administration at a dose of 5.63 mg/kg on day 7; format: functional
# Mus musculus [28] = assay: Activity of compound dose of 1 mg/kg/day against Murine B-16 Melanocarcinoma in mice; format: functional
# Mus musculus [29] = assay: Effect of compound on total white blood cell count in BDG1 male mice, after intraperitoneal administration at a dose of 7.5 mg/kg on day 3; format: functional
# Mus musculus [30] = assay: Number of cured survivors, 45 days after administration of compound at a dose of 1 mg/kg/day in mice; format: functional
# Mus musculus [31] = assay: Effect of compound on total white blood cell count in BDG1 male mice, after intraperitoneal administration at a dose of 3.16 mg/kg on day 7; format: functional
# Mus musculus [32] = assay: Effect of compound on total white blood cell count in BDG1 male mice, after intraperitoneal administration at a dose of 5.63 mg/kg on day 5; format: functional
# Mus musculus [33] = assay: Effect of compound on total white blood cell count in BDG1 male mice, after intraperitoneal administration at a dose of 3.16 mg/kg on day 3; format: functional
# Mus musculus [34] = species on record: Mus musculus; assay: Degree of leukopenia produced by compound is assessed form Percent change in white cells on day 3; format: functional; method in brief: as §3
# Mus musculus [35] = assay: Activity of compound dose of 8 mg/kg/day against Murine B-16 Melanocarcinoma in mice; format: functional
# Mus musculus [36] = assay: Activity of compound dose of 0.5 mg/kg/day against Murine B-16 Melanocarcinoma in mice; format: functional
# Mus musculus [37] = assay: Number of tumored survivors, 45 days after administration of compound at a dose of 1 mg/kg/day in mice; format: functional
# Mus musculus [38] = assay: Number of tumored survivors, 45 days after administration of compound at a dose of 8 mg/kg/day in mice; format: functional
# Mus musculus [39] = assay: Effect of compound on total white blood cell count in BDG1 male mice, after intraperitoneal administration at a dose of 3.16 mg/kg on day 5; format: functional
# Mus musculus [40] = assay: Effect of compound on total white blood cell count in BDG1 male mice, after intraperitoneal administration at a dose of 7.5 mg/kg on day 5; format: functional
# Mus musculus [41] = assay: Activity of compound dose of 2 mg/kg/day against Murine B-16 Melanocarcinoma in mice; format: functional
# Mus musculus [42] = assay: Effect of compound on total white blood cell count in BDG1 male mice, after intraperitoneal administration at a dose of 5.63 mg/kg on day 3; format: functional
# Mus musculus [43] = assay: Effect of compound on total white blood cell count in BDG1 male mice, after intraperitoneal administration at a dose of 4.22 mg/kg on day 7; format: functional
# Mus musculus [44] = assay: Activity of compound dose of 4 mg/kg/day against Murine B-16 Melanocarcinoma in mice; format: functional
# Mus musculus [45] = assay: Effect of compound on total white blood cell count in BDG1 male mice, after intraperitoneal administration at a dose of 4.22 mg/kg on day 5; format: functional
# Mus musculus [46] = assay: Effect of compound on total white blood cell count in BDG1 male mice, after intraperitoneal administration at a dose of 7.5 mg/kg on day 7; format: functional
smiles,measurement,setting,value
C#CCNC1=C(C)C(=O)C2=C(C1=O)[C@H](COC(N)=O)C1(OC)[C@@H]3N[C@@H]3CN21 (stereo partly specified),Change,Mus musculus [1],-28%
same,Change,Mus musculus [2],-75%
same,E1/2,Mus musculus [3],-0.41
same,Change,Mus musculus [4],-73%
same,Change,Mus musculus [5],-69%
same,Change,Mus musculus [6],-52%
same,Change,Mus musculus [7],-56%
same,minimal effective dose,Mus musculus [8],0.2 mg/kg
same,T/C,Mus musculus [9],358%
same,Change,Mus musculus [10],-59%
same,Change,Mus musculus [11],-68%
same,Change,Mus musculus [12],-80%
same,selectivity ratio,[13],64
COC1=C(C)C(=O)C2=C(C1=O)[C@@H](COC(N)=O)[C@@]1(OC)[C@H]3N[C@H]3CN21 [MITOMYCIN A],Change,Mus musculus [14],-25%
same,Change,Mus musculus [15],-12%
same,minimal effective dose,Mus musculus [16],0.05 mg/kg
same,E1/2,Mus musculus [3],-0.21
same,Change,Mus musculus [17],-9%
same,Change,Mus musculus [18],-28%
same,Change,Mus musculus [19],-15%
same,Change,Mus musculus [20],-24%
same,Change,Mus musculus [21],5%
same,Change,Mus musculus [22],4%
same,Change,Mus musculus [23],-11%
same,T/C,Mus musculus [24],180%
same,selectivity ratio,[13],64
same,Change,Mus musculus [25],-2%
CO[C@@]12[C@H](COC(N)=O)C3=C(C(=O)C(C)=C(N)C3=O)N1C[C@@H]1N[C@@H]12 [MITOMYCIN],Change,Mus musculus [26],-55%
same,Change,Mus musculus [27],-26%
same,minimal effective dose,Mus musculus [16],0.2 mg/kg
same,T/C,Mus musculus [28],136%
same,Change,Mus musculus [29],-58%
same,Survivors,Mus musculus [30],1
same,E1/2,Mus musculus [3],-0.45
same,Change,Mus musculus [31],-38%
same,Change,Mus musculus [32],-58%
same,Change,Mus musculus [33],-48%
same,Change,Mus musculus [34],-42%
same,T/C,Mus musculus [35],164%
same,T/C,Mus musculus [36],122%
same,Survivors,Mus musculus [37],1
same,Survivors,Mus musculus [38],1
same,Change,Mus musculus [39],-42%
same,Change,Mus musculus [40],-67%
same,T/C,Mus musculus [41],159%
same,Change,Mus musculus [42],-57%
same,Change,Mus musculus [43],-1%
same,T/C,Mus musculus [24],178%
same,T/C,Mus musculus [44],193%
same,Change,Mus musculus [45],-53%
same,Change,Mus musculus [46],-53%

# Source: ChEMBL document CHEMBL1121685, “Development of new mitomycin C and porfiromycin analogues” (J Med Chem, 1981)
